The source of these data is publication PMC10918659 (ACS Omega, 2024).

For orientation: Cmax means the peak of the concentration-time curve. One may read the MRT as a mean duration of stay, worked out from the concentration-time curve. The Tmax is the time from dosing to the highest level. Broadly, the half-life is the time in which the quantity being followed falls by half.

Read-outs that look alike come from different tables or passages of the source.

Data set [1] is described as follows: Serum biochemical parameters during NNK lung cancer induction. The format is in vivo, Sprague-Dawley rats. A digest of the protocol: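 NNK was given to Sprague-Dawley rats (200–250 g) as […]. Tail-vein blood was clotted 30 min at RT, spun 20 min at 1200 rpm, and serum stored at −80 °C. TBARS: TCA/TBA/HCl at 95 °C for 15 min, […]. SOD: epinephrine in carbonate buffer pH 9.2, A295, reported as units/mg protein.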

The nature of another data set: Pharmacokinetic study. The format is in vivo, Sprague-Dawley rats. Conditions: for Cmax / MRT / Tmax / half-life: Sprague-Dawley, rat, inhaled or intranasal, 3.5 mg/kg; for Frel: relative to silibinin solution; for AUCtotal / CL: silibinin 3.5 mg/kg, NPs 2.5 mg/kg by microspray aerosolizer.
The nature of the next data set: Toxicity experiment. The format is in vivo, Sprague-Dawley rats. Conditions: daily for 2 weeks; SB 3.5 mg/kg, NPs 2.5 mg/kg. A digest of the protocol: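 Sprague-Dawley rats, n = 6 per group, were dosed daily for 2 weeks with free test compound (3.5 mg/kg), folate-conjugated nanoparticles (2.5 mg/kg), or saline via the caudal vein. Food and water were given freely. After 2 weeks, rats were sacrificed and lungs, liver, kidneys and spleen were weighed. Body-weight gain was recorded, and the organ index (mg/g) was calculated from organ weights.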

For data set [2] the following is noted: cited from earlier work.

As to `CN(CCCC(=O)c1cccnc1)N=O` [NNK, 4-(methylnitrosamino)-1-(3-pyridyl)-1-butanone], the “increase of MDA content in sera vs control” value is recorded as 4.21% in data set [1] (2 months), 21.4% in data set [1] (3 months) and 35.16% in data set [1] (4 months). For the same molecule, the “reduction of SOD activity vs control” value in data set [1] (2 months) worked out at 10.437%; in data set [1] (3 months), 29.16%; in data set [1] (4 months), 45.21%.

Take `COc1cc(C2Oc3cc([C@H]4Oc5cc(O)cc(O)c5C(=O)[C@@H]4O)ccc3OC2CO)ccc1O` (stereo partly drawn) [silibinin]: in the data set “Pharmacokinetic study” (lung), the peak level (Cmax) was 32500 ± 25800 ng/mL, the MRT was found to be 3.88 ± 0.87 h, the Tmax is 1 ± 2.21 h and the half-life is 4.3 ± 0.58 h. Also, in “Pharmacokinetic study” (plasma), the highest concentration (Cmax) is 23600 ± 13200 ng/mL, the mean residence time MRT was found to be 4.25 ± 1.05 h, the Tmax worked out at 1 ± 2.21 h and the half-life was 8.9 ± 1.25 h. Besides, the “time to reach peak” value in the data set “Pharmacokinetic study” (plasma) is listed as 1 h. Further, in the data set “Pharmacokinetic study” (lung kinetics), the Frel amounted to 1, the AUCtotal was 745.2 ± 102.5 µg·h/mL and the CL worked out at 0.57 ± 1.02 h⁻¹. In addition, the “time to reach peak” value in “Pharmacokinetic study” (lungs) was 1 h. For the same molecule, in the data set “Pharmacokinetic study” (plasma kinetics), the Frel was found to be 1, the AUCtotal amounted to 978.5 ± 118.52 µg·h/mL and the CL amounted to 0.87 ± 0.89 h⁻¹. In the data set “Toxicity experiment”, this molecule displayed an increment in weight of 29.85 ± 3.21 g, a kidney organ index of 3.78 mg/g, a liver organ index of 39.52 mg/g and a lung organ index of 6.27 mg/g. In the data set “Toxicity experiment”, this molecule displayed a spleen organ index of 7.42 mg/g. For the same molecule, in data set [2] (after oral administration), the Tmax was 2 to 4 h and the half-life is reported as 6 h. Moreover, the “oral rate of absorption” value in data set [2] (conventional silibinin) is 23–47%.
